Screening results from PubChem BioAssay.
ABCB6 inh 2 – ABCB6 transporter inhibitors, primary screen, K562-ABCB6 cells, flow cytometry, MLPCN library. ATP-binding cassette sub-family B member 6 (Homo sapiens), Q9NP58. K562-ABCB6 porphyrin accumulation, 1 h; stronger effect = lower value. fluorescence ratio to DMSO, % at 10 µM. 360,000 tested, 0.19% active. AID 602162, 2011;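 active means fluorescence ratio to DMSO below 75%, the collection mean minus 3 SD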;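 further: signal is porphyrin accumulated inside mitochondria; lower ratio means ABCB6 inhibition with less porphyrin fluorescence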
Arr AP2 block – inhibitors of beta-arrestin/AP2 binding, primary screen, biochemical, GPCR trafficking, flow cytometry; beta-arrestin 1 C-terminal peptide binding to AP2 beta2-adaptin appendage (human); FITC-arrestin peptide / GST-AP2 beads; AP2 beta2 appendage carries R879A mutation; 340,000 tested, 0.31% active; inhibition, % at 10 µM;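 active means inhibition above a set limit, near 3 SD of compounds lacking own fluorescence, cut at about 54% in these data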
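Measured by: flow cytometry, FL1 (488/535 nm); Material: AP2 appendage R879A on GSH beads; Evaluation: percent response; Timing: pre-incubation 12 min, peptide binding 1 h, room temperature; Also added: 50 nM FITC-arrestin peptide; Medium: PBS with 0.05% Tween 20 and 0.1% BSA.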
NRP1-CendR mod – modulators of CendR peptide binding to NRP-1, primary screen, biochemical, fluorescence polarization, uHTS; FAM-RPARPAR peptide binding to NRP-1; inhibition, % at 25 µM; 360,000 tested, 0.85% active; AID 602438, 2012;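 active means inhibition or corrected inhibition above about 18%, plus a signal ratio from 0.5 to 1.5, limit read from the data, passing the limit was not always enough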
Myeloid diff MLP – induction of myeloid progenitor differentiation, primary screen, cell-based, flow cytometry, MLPCN library; calls only at 10 µM; 360,000 tested, 1% active; ER-HoxA9 myeloid progenitors, lysozyme-GFP differentiation;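 active means normalized GFP-positive differentiation at or above the plate's own cutoff, the solvent-only control mean plus 3 SD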;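 further: cells exposed to compound for four days before flow analysis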
Exocytosis inh – LAMP-1 surface exposure blockers, TALL-104 cells – cell-based, flow cytometry, MLPCN library, primary screen; TALL-104 LAMP-1 surface exposure; cells stimulated with thapsigargin and PMA; inhibition, % at 10 µM; AID 651702, 2012; 360,000 tested, 0.66% active;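 active means inhibition above about 55%, limit read from the data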
ATG4B inh – ATG4B protease inhibitors, primary screen, biochemical, fluorescence, uHTS; Cysteine protease ATG4B (Homo sapiens), Q9Y4P1; ATG4B cleavage of LC3-PLA2, NBD-HPC fluorescence, 1 h; inhibition, % at 8.33 µM; 340,000 tested, 0.51% active; AID 504462, 2011; in the data active means inhibition above about 40%
Target sequence (Q9Y4P1 whole entry, looked up): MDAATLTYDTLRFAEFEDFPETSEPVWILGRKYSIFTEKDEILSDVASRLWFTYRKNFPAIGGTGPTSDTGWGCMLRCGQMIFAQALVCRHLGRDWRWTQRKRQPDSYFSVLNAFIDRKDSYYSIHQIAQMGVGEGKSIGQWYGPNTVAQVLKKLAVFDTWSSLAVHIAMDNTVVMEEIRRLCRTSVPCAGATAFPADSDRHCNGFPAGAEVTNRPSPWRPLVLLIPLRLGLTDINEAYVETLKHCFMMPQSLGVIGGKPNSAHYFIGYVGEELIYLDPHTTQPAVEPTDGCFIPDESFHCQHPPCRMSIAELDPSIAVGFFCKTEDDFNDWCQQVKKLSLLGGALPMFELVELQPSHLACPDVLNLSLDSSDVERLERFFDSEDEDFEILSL
Myeloid diff CP1 – inducers of myeloid progenitor differentiation, confirmation, cell-based, GFP/Mac1 flow cytometry, cherry pick 01; shares compounds with Myeloid diff MLP; ER-HoxA9 myeloid progenitors, GFP/Mac1 double-positive flow; calls only; 2,300 tested, 2% active;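 active means share of green or green-and-red cells above 9 and 9% in run 1 or 4 and 3% in run 2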
GFP autofluor – counter-screen for myeloid differentiation promoters: compound fluorescence; ER-HoxA9 myeloid progenitors, no estrogen, GFP autofluorescence flow cytometry; vehicle wells 0%, positive control 100%; fluorescence response, % (concentration not given with the values); 2,300 tested, 7.4% active; shares compounds with Myeloid diff MLP;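 active means over 5% cells positive for green fluorescent reporter, or over 2% positive for both it and APC stain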
Large screens that a line does not name were inactive (follow-up assays come after a bar, where shown). In the library only some 3.3% were active in any assay of this set; here they are far more common.

COc1ccc(C2Nc3ccccc3C(=O)N2NS(=O)(=O)c2ccccc2)cc1OC (centres undefined)	none
NS(=O)(=O)c1ccc(CNC(=O)/C=C/c2cccc([N+](=O)[O-])c2)cc1	none
O=C(O)C1C2CCC(C2)C1C(=O)Nc1cccc([N+](=O)[O-])c1 (centres undefined)	none
Cc1ccc(C2=NN(C(=O)CSc3nc4ncc(Cl)cc4[nH]3)C(c3ccco3)C2)cc1 (centres undefined)	none
COc1cc(NC(=O)CN2C(=O)c3ccccc3Sc3ccc(C(=O)N4CCOCC4)cc32)cc(OC)c1OC	none
CCN1/C(=C/c2ccc3cc(C)ccc3[n+]2CC)Sc2ccccc21	Myeloid diff MLP inconclusive (no result: ABCB6 inh 2)
O=c1c2c(nc3nc(CCc4ccccc4)[nH]n13)CCC2	Myeloid diff MLP active | Myeloid diff CP1 inactive | GFP autofluor inactive
CCCCNc1c(-c2ccc(SC3CCCCC3)c(OC)c2)nc2ccc(C)cn12	none
C/C(=N/NC(=O)c1cccc(C)c1)c1c(O)cc(C)oc1=O	none | Myeloid diff CP1 inactive | GFP autofluor inactive
CN(C)S(=O)(=O)Oc1ccsc1C(=O)Nc1cccc(Cl)c1Cl	none | Myeloid diff CP1 inactive | GFP autofluor inactive
CCOc1cc(C)nc(NCc2ccccc2)n1	Myeloid diff MLP active | Myeloid diff CP1 inactive | GFP autofluor inactive
COc1cccc(NC(=O)CCNS(=O)(=O)c2ccc(Br)s2)c1	Myeloid diff MLP inconclusive
NNC(=O)c1ccc(COc2cccc3ccccc23)o1	Myeloid diff MLP active | Myeloid diff CP1 inactive | GFP autofluor inactive
COC(=O)c1ccc(/C=C2\SC(=S)N(CCCC(=O)N3CCOCC3)C2=O)cc1	none
COc1ccc(Br)cc1CN(C)C(=O)C1=CC=CN2CCS(=O)(=O)N=C12	none | Myeloid diff CP1 inactive | GFP autofluor inactive
CCOC(=O)CN1C(=O)CN(c2ccc(C)cc2)C1=O	none
CSc1ccc(OC2(C)CCN(Cc3ccc(OC(F)(F)F)cc3)C2)cc1 (centres undefined)	none (no result: Arr AP2 block, ATG4B inh)
CCN1C(=O)C(O)(C2COC(C)(C)CC2=O)c2cc(Br)ccc21 (centres undefined)	none | Myeloid diff CP1 inactive | GFP autofluor 11.8
CCCCNC(=O)Cn1c(=O)oc2cc(S(=O)(=O)N3CC(C)CC(C)C3)ccc21 (centres undefined)	none
COc1ccccc1C(=O)Nc1nnc(S(=O)(=O)N2CCCCCC2)s1	none
CCOc1cc(N2CCOCC2)c(OCC)cc1NC(=O)COC(=O)c1c(C)noc1C	none (no result: Arr AP2 block, ATG4B inh)
O=C1CCC/C(=N/NC(=O)c2ccc(NS(=O)(=O)c3cccs3)cc2)C1	none | Myeloid diff CP1 inactive | GFP autofluor inactive
CCc1nn(CC(=O)NCCCN(Cc2ccccc2)C(C)C)c(=O)c2cc3sccc3n12	Myeloid diff MLP active | Myeloid diff CP1 inactive | GFP autofluor inactive
CCCCN(C)c1c(C)nc2ccc(C(=O)N(C)CCN(C)C)cn12	none (no result: Arr AP2 block, ATG4B inh)
COc1ccc(N2CC(C(=O)OCC(=O)c3ccc(C)cc3)CC2=O)cc1 (centres undefined)	Myeloid diff MLP active | Myeloid diff CP1 inactive | GFP autofluor inactive
